SMILES strings stand for the structures.

The values below come from PMC11339345 (International Journal of Nanomedicine, 2024).

For data set [1] the following is noted: two hours of incubation in an alkaline solution (0.005 N NaOH, pH roughly 11.7) ref 39; cited from earlier work.
The conditions of data set [2]: cited from earlier work.
The nature of data set [3]: Pharmacokinetics of DTX in mice after oral administration. It counts as in vivo. The settings on record: male, Kunming, mouse, plasma (systemic circulation), 20 mg/kg, oral 20 mg/kg DTX. The method, boiled down: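 Male SPF Kunming mice (22–24 g) were randomised by weight and given a single oral dose of 20 mg/kg. Free drug was prepared as a sonicated water dispersion and the nanoparticle powder was vortexed in water. Five mice were sampled per time point (0.125–12 h) under Zoletil anaesthesia. Portal and systemic heparin plasma were collected, and liver and lung were rinsed, weighed and homogenised in water. Samples were acetonitrile-precipitated and assayed by LC-MS/MS, with parameters from non-compartmental analysis.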

`CC(=O)O[C@@]12CO[C@@H]1C[C@H](O)[C@@]1(C)C(=O)[C@H](O)C3=C(C)[C@@H](OC(=O)[C@H](O)[C@@H](NC(=O)OC(C)(C)C)c4ccccc4)C[C@@](O)([C@@H](OC(=O)c4ccccc4)[C@H]21)C3(C)C` [DTX, Docetaxel]: the Degradation entry in data set [1] is on record as “about 25%”. For the same compound, the Oral bioavailability in data set [2] is reported as 7.39%. The time to peak (Tmax) in data set [3] is 30 min.

The term Tmax denotes the time from dosing to the highest level.
